Assay results reported in ChEMBL document CHEMBL1130022, “Novel heterocyclic-fused pyridazinones as potent and selective phosphodiesterase IV inhibitors” (J Med Chem, 1997).

Experiments:
Phosphodiesterase 4 [1] = biological target: T1, Phosphodiesterase 4 (Homo sapiens, UniProt P27815+Q08499+Q07343+Q08493); experiment: Inhibition of guinea pig ventricular Phosphodiesterase 4; format: protein assay, Cavia porcellus; settings: target entry is the homologue from another species
Phosphodiesterase 3 [2] = biological target: T2, Phosphodiesterase 3 (Homo sapiens, UniProt Q14432+Q13370); experiment: Inhibition of guinea pig ventricular Phosphodiesterase 3 at 20 uM; format: protein assay; settings: Cavia porcellus, target entry is the homologue from another species
Procedure, shortened: (§1)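 Guinea pig ventricular PDE III/IV resolved by Mono-Q anion exchange (50–1000 mM sodium acetate gradient, Bis-Tris pH 6.5); isoenzymes characterized by substrate selectivity, Ca2+/calmodulin and selective inhibitors; pools stored -20 °C with 1 g/L BSA. Thompson–Strada assay, cAMP substrate 0.25 μM, duplicates; drugs in DMSO; IC50 by nonlinear regression or % inhibition at stated concentration, n = 3, ±SEM.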

Phosphodiesterase 3 [3] = biological target: T2, Phosphodiesterase 3; experiment: Inhibition of guinea pig ventricular Phosphodiesterase 3; format: protein assay, Cavia porcellus; settings: target entry is the homologue from another species
[4] = biological target: Phosphodiesterase 4 (Rattus norvegicus) (UniProt P14270+P14646+P14644+P54748); experiment: Displacement of [3H]rolipram from rat brain membranes at 10 uM; format: cell membranes; settings: Membrane
Phosphodiesterase 3 [5] = biological target: T2, Phosphodiesterase 3; experiment: Inhibition of guinea pig ventricular Phosphodiesterase 3 at 200 uM; settings: Cavia porcellus, target entry is the homologue from another species
Phosphodiesterase 4 [6] = biological target: T1, Phosphodiesterase 4; experiment: Inhibition of guinea pig ventricular Phosphodiesterase 4 at 200 uM; format: protein assay; settings: Cavia porcellus, target entry is the homologue from another species; procedure, shortened: as §1

| Compound | IC50 (Phosphodiesterase 4 [1]) | inhibition (Phosphodiesterase 3 [2]) | IC50 (Phosphodiesterase 3 [3]) | inhibition [4] | inhibition (Phosphodiesterase 3 [5]) | inhibition (Phosphodiesterase 4 [6]) |
| --- | --- | --- | --- | --- | --- | --- |
| O=c1c2cccnc2c(-c2cccc(Cl)c2)nn1Cc1ccncc1 | 56 nM | – | 5100 nM | – | – | – |
| CCOC(=O)c1sc2c(=O)n(CC)nc(-c3ccccc3)c2c1C | 900 nM | – | 5900 nM | – | – | – |
| Cc1nn(C)c2c(=O)n(Cc3ccccc3)nc(-c3ccccc3)c12 | – | – | – | 11% | 30% | 45% |
| CCOC(=O)c1nc2c(O)n(CC)nc(-c3ccccc3)c-2c1C | 600 nM | 30% | – | – | – | – |
| COc1ccc(C2CNC(=O)C2)cc1OC1CCCC1 (centres undefined) [ROLIPRAM] | – | – | 242000 nM | – | – | – |
| CCOC(=O)c1sc2c(=O)n(Cc3ccccc3)nc(-c3ccccc3)c2c1C | 11000 nM | 20% | – | – | – | – |
| CCn1nc(-c2ccccc2)c2c(c1=O)N(C)CC(C#N)=C2C | 1100 nM | 51% | – | – | – | – |
| CCOC(=O)c1sc2c(=O)n(CC)nc(-c3cccc(Cl)c3)c2c1C | 800 nM | 56% | – | – | – | – |
| Cc1nnc2c(O)n(Cc3ccccc3)nc(-c3ccccc3)c1-2 | 3100 nM | – | – | 54% | 60% | – |

Continued, values first:

| IC50 (Phosphodiesterase 4 [1]) | inhibition (Phosphodiesterase 3 [2]) | IC50 (Phosphodiesterase 3 [3]) | inhibition [4] | inhibition (Phosphodiesterase 3 [5]) | inhibition (Phosphodiesterase 4 [6]) | Compound |
| --- | --- | --- | --- | --- | --- | --- |
| 1300 nM | 25% | – | – | – | – | CCOC(=O)c1sc2c(=O)n(CC)nc(-c3cccc([N+](=O)[O-])c3)c2c1C |
| 7400 nM | 35% | – | 46% | – | – | CCn1nc(-c2ccccc2)c2c(C)nn(C)c2c1=O |
| 2000 nM | 35% | – | – | – | – | CCn1nc(-c2ccccc2)c2c(C)nnc-2c1O |
| 31000 nM | 33% | – | 28% | – | – | CCOC(=O)c1nc2c(O)n(Cc3ccccc3)nc(-c3ccccc3)c-2c1C |
